For data set [1], the system named is SK-OV-3 (ovarian) cancer cell line. Put plainly: SRB growth inhibition assay, SK-OV-3. In kind it is cell-based. Conditions: Homo sapiens, SK-OV-3, 48 h, read-out: GI50 (μM) SRB assay SK-OV-3. Background: Sulforhodamine B stains cellular protein and so reports cell mass.
In another data set the test system is tubulin. Nature of the data set: Inhibition of [3H]colchicine binding to tubulin. The settings on record: 1.0 µM tubulin, 5.0 µM [3H]colchicine.
Data set [2] deals with PC3-DAB2IP-luc human prostate tumor xenograft. Put plainly: In vivo vascular disruption by dynamic bioluminescence imaging. On the set-up: species or system rat. The essentials: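 Three male […] rats (about 6 weeks old, 100-120 g) carried s.c. right-thigh PC3-DAB2IP-luc tumors (5 X 10⁵ cells in 30% Matrigel), treated once tumors reached ≥1 cm diameter. Prodrug in saline was given IP as single or sequential doses, with CA4P IP as control. Under 3% isoflurane, 120 mg/kg D-luciferin was injected s.c. in the neck, fresh at each session. Tumor-ROI light emission was imaged over about 30 min at baseline, 4 h and 24 h.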

Another data set concerns tumor vasculature. The settings on record: 30 mg/kg, rats; cited from earlier work.
Data set [3] relates to purified bovine brain tubulin. Nature of the data set: Inhibition of tubulin polymerization. In kind it is biochemical. Conditions: cell-free assay.
Data set [4] deals with DU-145 (prostate) cancer cell line. Nature of the data set: SRB growth inhibition assay, DU-145. The settings on record: read-out: GI50 (μM) SRB assay DU-145. In kind it is cell-based, human.
Data set [5] concerns NCI-H460 (lung) cancer cell line. Put plainly: SRB growth inhibition assay, NCI-H460. In kind it is cell-based, human. Conditions: read-out: GI50 (μM) SRB assay NCI-H460.

As a reminder, the GI50 is the concentration at which growth is held to half of that of the control.

“Also recorded” adds a separate entry of the source. Where two headings read alike, the source gives them in different places.

For `COc1ccc2c(c1CO)CCCC=C2c1cc(OC)c(OC)c(OC)c1` [Compound 28, (3-Methoxy-9-(3,4,5-trimethoxyphenyl)-6,7-dihydro-5H-benzo[7]annulen-4-yl)methanol], the GI50 in data set [1] was determined as 40.3 nM.

On to `COc1ccc(/C=C\c2cc(OC)c(OC)c(OC)c2)cc1O` [CA4, combretastatin A-4, reference compound], for which the “% Inhibition of colchicine binding ± SD” value in the data set on tubulin (compound at 1 μM) stood at 84 ± 3%.

On to `COc1ccc(/C=C\c2cc(OC)c(OC)c(OC)c2)cc1OP(=O)([O-])[O-].[Na+].[Na+]` [CA4P, combretastatin A-4 phosphate, reference compound], for which the “Extent and longevity of diminished BLI signal compared with 40 mg/kg 69” value in data set [2] (30 mg/kg IP, rat) is given as “very similar effect”. For the same compound, the Vascular shutdown entry with tumor vasculature is listed as “extensive vascular shutdown”.

Consider `COc1cc(C2=CC=CCc3c2ccc(OC)c3OP(=O)([O-])[O-])cc(OC)c1OC.[Na+].[Na+]` [Compound 69, Sodium 3-methoxy-9-(3,4,5-trimethoxyphenyl)-5H-benzo[7]annulen-4-yl phosphate], for which the “Inhibition of tubulin polymerization (in words)” value (from here on “Inhibition … (in words)”) in data set [3] was “inactive”. Further, the GI50 in data set [1] turned out to be 15.3 nM; in data set [4] (Homo sapiens, DU-145, 48 h) it was 23.9 nM. Also, the “Change in BLI light emission / vascular perturbation” value in data set [2] (10 mg/kg IP, rat) was “minimal change in light emission; also recorded: no vascular perturbation”. In data set [2] (40 mg/kg IP, 24 h, rat), the “Recovery of BLI signal” value is listed as “substantial recovery”. Also, the “Appearance of the rats” value in data set [2] (40 mg/kg IP, 48 h) was “appeared healthy”. The Tolerability entry in data set [2] (80 mg/kg IP, rat) was “well tolerated”. Besides, the “Vascular disruption at the higher dose” value in data set [2] (80 mg/kg IP, rat, compared with 40 mg/kg) is recorded as “did not show additional vascular disruption”.

As to `COCCOCCOc1c(OC)ccc2c1CCCC=C2c1cc(OC)c(OC)c(OC)c1` [Compound 8, 3-Methoxy-4-(2-(2-methoxyethoxy)ethoxy)-9-(3,4,5-trimethoxyphenyl)-6,7-dihydro-5H-benzo[7]annulene], in data set [3], the “Inhibition … (in words)” value is on record as “loss of inhibitory activity”.

Turning to `COc1cc(C2=CCCCc3c2ccc(OC)c3OCCO)cc(OC)c1OC` [Compound 11, 2-((3-Methoxy-9-(3,4,5-trimethoxyphenyl)-6,7-dihydro-5H-benzo[7]annulen-4-yl)oxy)ethan-1-ol], the “Inhibition … (in words)” value in data set [3] is recorded as “loss of inhibitory activity”.

In the case of `COc1cc(C2(O)C=CCCc3c2ccc(OC)c3OC)cc(OC)c1OC` (stereo not drawn) [Compound 56, 1,2-Dimethoxy-5-(3,4,5-trimethoxyphenyl)-8,9-dihydro-5H-benzo[7]annulen-5-ol], the “Inhibition … (in words)” value in data set [3] was “lack of tubulin activity”. The “% Inhibition of colchicine binding ± SD” value in the data set with tubulin (compound at 5 μM) was 0 (5 μM) %.

In the case of `COc1ccc2c(c1O)CCCC=C2c1cc(OC)c(OC)c(OC)c1` [KGP18, 3-Methoxy-9-(3,4,5-trimethoxyphenyl)-6,7-dihydro-5H-benzo[7]annulen-4-ol, reference compound], the GI50 in data set [1] came out at 0.0543 nM; in data set [5] (Homo sapiens, NCI-H460, 48 h) it was 0.0418 nM; in data set [4] (Homo sapiens, DU-145, 48 h), 0.0249 nM.

With `COc1ccc2c(c1O)CC=CC=C2c1cc(OC)c(OC)c(OC)c1` [Compound 68, 3-Methoxy-9-(3,4,5-trimethoxyphenyl)-5H-benzo[7]annulen-4-ol], the GI50 is 6.9 nM in data set [1] and 97.6 nM in data set [4] (Homo sapiens, DU-145, 48 h).

As for `COc1cc(C2CCc3c(ccc(OC)c3OC)C(=O)C2)cc(OC)c1OC` (stereo not drawn) [Compound 57, 1,2-Dimethoxy-7-(3,4,5-trimethoxyphenyl)-6,7,8,9-tetrahydro-5H-benzo[7]annulen-5-one], in data set [3], the “Inhibition … (in words)” value is on record as “lack of activity”. Also, in the data set on tubulin (compound at 5 μM), the “% Inhibition of colchicine binding ± SD” value is reported as 0 (5 μM) %.

Turning to `COc1ccc2c(c1O)CCCC(O)C2(O)c1cc(OC)c(OC)c(OC)c1` (stereo not drawn) [Compound 15, 2-Methoxy-5-(3,4,5-trimethoxyphenyl)-6,7,8,9-tetrahydro-5H-benzo[7]annulene-1,5,6-triol], in the data set on tubulin (compound at 5 μM), the “% Inhibition of colchicine binding ± SD” value is listed as 0 (5 μM) %.

For “N-(1-hydroxy-2-methoxy-5-(3,4,5-trimethoxyphenyl)-6,7,8,9-tetrahydro-5H-benzo[7]annulen-7-yl)acetamide [Compound 49]”, in the data set on tubulin (compound at 5 μM), the “% Inhibition of colchicine binding ± SD” value is 0.4 ± 0.6 (5 μM) %. The GI50 in data set [5] (NCI-H460, 48 h treatment) is 334 nM; in data set [4] (DU-145, 48 h treatment), 1200 nM.

The values are drawn from PMC6925959 (Journal of medicinal chemistry, 2019).
